Measurements reported in ChEMBL document CHEMBL3627695, “1-Benzyl-2-methyl-3-indolylmethylene barbituric acid derivatives: Anti-cancer agents that target nucleophosmin 1 (NPM1)” (Bioorg Med Chem, 2015).

What was measured:
SK-OV-3 = test: Anticancer activity against human SKOV3 cells after 48 hrs by sulforhodamine B assay; format: functional; conditions: SK-OV-3, 48 h
Summary of the method: (§1)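 NCI-60 human tumour cell line panel. Compounds dissolved in DMSO/H2O and tested at five 10-fold dilutions (10⁻⁴ M to 10⁻⁸ M) for 48 hr. GI50 is the molar concentration giving 50% reduction in net cell growth relative to cell numbers on day 0.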

HL-60(TB) = test: Anticancer activity against human HL-60(TB) cells after 48 hrs by sulforhodamine B assay; format: functional; conditions: HL-60, 48 h; summary of the method: as §1
NCI-H522 = test: Anticancer activity against human NCI-H522 cells after 48 hrs by sulforhodamine B assay; format: functional; conditions: NCI-H522, 48 h; summary of the method: as §1
SK-MEL-5 = test: Anticancer activity against human SK-MEL-5 cells after 48 hrs by sulforhodamine B assay; format: functional; conditions: SK-MEL-5, 48 h; summary of the method: as §1
[1] = Anticancer activity against human MOLT4 cells after 48 hrs by sulforhodamine B assay; format: functional; conditions: MOLT-4, 48 h; summary of the method: as §1
[2] = Anticancer activity against human SF539 cells after 48 hrs by sulforhodamine B assay; format: functional; conditions: SF-539, 48 h; summary of the method: as §1
[3] = (§2) Anticancer activity against human OCI-AML3 cells expressing mutant NPM1 assessed as apoptosis for 48 hrs by annexin-V and TO-PRO3 staining based flow cytometry; format: functional, cell-based; conditions: OCI-AML-3, 48 h
Summary of the method: (§3)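 OCI-AML3 cells (NPM1c+) in logarithmic growth, passaged 2–3 times weekly. Cells were exposed to the indicated compound concentrations for 48 hr, then stained with annexin V and TO-PRO 3. Percent apoptotic cells was read by flow cytometry. AP50 is the concentration at which 50% of cells undergo apoptosis.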

OCI-AML-3 = test: as §2; format: functional, cell-based; summary of the method: as §3
SNB-75 = test: Anticancer activity against human SNB75 cells after 48 hrs by sulforhodamine B assay; format: functional; conditions: SNB-75, 48 h; summary of the method: as §1
A498 = test: Anticancer activity against human A498 cells after 48 hrs by sulforhodamine B assay; format: functional; conditions: A498, 48 h; summary of the method: as §1
M14 = test: Anticancer activity against human M14 cells after 48 hrs by sulforhodamine B assay; format: functional; conditions: M14, 48 h; summary of the method: as §1
SNB-19 = test: Anticancer activity against human SNB19 cells after 48 hrs by sulforhodamine B assay; format: functional; conditions: SNB-19, 48 h; summary of the method: as §1
[4] = Anticancer activity against human RPMI8226 cells after 48 hrs by sulforhodamine B assay; format: functional; conditions: RPMI-8226, 48 h; summary of the method: as §1
NCI-H460 = test: Anticancer activity against human NCI-H460 cells after 48 hrs by sulforhodamine B assay; format: functional; conditions: NCI-H460, 48 h; summary of the method: as §1
[5] = Anticancer activity against human HCC2998 cells after 48 hrs by sulforhodamine B assay; format: functional; conditions: HCC 2998, 48 h; summary of the method: as §1
U-251 = test: Anticancer activity against human U251 cells after 48 hrs by sulforhodamine B assay; format: functional; conditions: U-251, 48 h
Summary of the method: (§4)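 NCI-60 panel protocol. Compounds were dissolved in DMSO/H2O and tested at five 10-fold concentrations (10⁻⁴ to 10⁻⁸ M) with 48 hr incubation. GI50 is the molar concentration giving a 50% reduction in net cell growth relative to cell numbers on day 0.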

SK-MEL-28 = test: Anticancer activity against human SK-MEL-28 cells after 48 hrs by sulforhodamine B assay; format: functional; conditions: SK-MEL-28, 48 h; summary of the method: as §1
OVCAR-3 = test: Anticancer activity against human OVCAR3 cells after 48 hrs by sulforhodamine B assay; format: functional; conditions: OVCAR-3, 48 h; summary of the method: as §1
OVCAR-5 = test: Anticancer activity against human OVCAR5 cells after 48 hrs by sulforhodamine B assay; format: functional; conditions: OVCAR-5, 48 h; summary of the method: as §1
MDA-MB-468 = test: Anticancer activity against human MDA-MB-468 cells after 48 hrs by sulforhodamine B assay; format: functional; conditions: MDA-MB-468, 48 h; summary of the method: as §1
OVCAR-4 = test: Anticancer activity against human OVCAR4 cells after 48 hrs by sulforhodamine B assay; format: functional; conditions: OVCAR-4, 48 h; summary of the method: as §1
MDA-MB-231 = test: Anticancer activity against human MDA-MB-231 cells after 48 hrs by sulforhodamine B assay; format: functional; conditions: MDA-MB-231, 48 h; summary of the method: as §1
SK-MEL-2 = test: Anticancer activity against human SK-MEL-2 cells after 48 hrs by sulforhodamine B assay; format: functional; conditions: SK-MEL-2, 48 h; summary of the method: as §1
[6] = Anticancer activity against human Hs 578T cells after 48 hrs by sulforhodamine B assay; format: functional; summary of the method: as §1
NCI-H322M = test: Anticancer activity against human NCI-H322M cells after 48 hrs by sulforhodamine B assay; format: functional; summary of the method: as §1
UO-31 = test: Anticancer activity against human UO31 cells after 48 hrs by sulforhodamine B assay; format: functional; conditions: UO-31, 48 h; summary of the method: as §4
MCF7 = test: Anticancer activity against human MCF7 cells after 48 hrs by sulforhodamine B assay; format: functional; conditions: MCF7, 48 h; summary of the method: as §1
ACHN = test: Anticancer activity against human ACHN cells after 48 hrs by sulforhodamine B assay; format: functional; summary of the method: as §1
K562 = test: Anticancer activity against human K562 cells after 48 hrs by sulforhodamine B assay; format: functional; conditions: K562, 48 h; summary of the method: as §1
Malme-3M = test: Anticancer activity against human MALME-3M cells after 48 hrs by sulforhodamine B assay; format: functional; summary of the method: as §1
[7] = Anticancer activity against human COLO205 cells after 48 hrs by sulforhodamine B assay; format: functional; conditions: COLO 205, 48 h; summary of the method: as §1
SF-268 = test: Anticancer activity against human SF268 cells after 48 hrs by sulforhodamine B assay; format: functional; conditions: SF-268, 48 h; summary of the method: as §1
T47D = test: Anticancer activity against human T47D cells after 48 hrs by sulforhodamine B assay; format: functional; summary of the method: as §4
786-0 = test: Anticancer activity against human 786-0 cells after 48 hrs by sulforhodamine B assay; format: functional; conditions: 786-0, 48 h; summary of the method: as §1
HCT-116 = test: Anticancer activity against human HCT116 cells after 48 hrs by sulforhodamine B assay; format: functional; conditions: HCT-116, 48 h; summary of the method: as §1
OVCAR-8 = test: Anticancer activity against human OVCAR8 cells after 48 hrs by sulforhodamine B assay; format: functional; conditions: OVCAR-8, 48 h; summary of the method: as §1
[8] = Anticancer activity against human NCI-ADR-RES cells after 48 hrs by sulforhodamine B assay; format: functional; summary of the method: as §1
SR = test: Anticancer activity against human SR cells after 48 hrs by sulforhodamine B assay; format: functional; summary of the method: as §4
NCI-H226 = test: Anticancer activity against human NCI-H226 cells after 48 hrs by sulforhodamine B assay; format: functional; conditions: NCI-H226, 48 h; summary of the method: as §1
IGROV-1 = test: Anticancer activity against human IGROV1 cells after 48 hrs by sulforhodamine B assay; format: functional; conditions: IGROV-1, 48 h; summary of the method: as §1
A549 = test: Anticancer activity against human A549/ATCC cells after 48 hrs by sulforhodamine B assay; format: functional; conditions: A549, 48 h; summary of the method: as §1
HT-29 = test: Anticancer activity against human HT-29 cells after 48 hrs by sulforhodamine B assay; format: functional; conditions: HT-29, 48 h; summary of the method: as §1
HCT-15 = test: Anticancer activity against human HCT15 cells after 48 hrs by sulforhodamine B assay; format: functional; conditions: HCT-15, 48 h; summary of the method: as §1
[9] = Anticancer activity against human LOXIMVI cells after 48 hrs by sulforhodamine B assay; format: functional; conditions: LOX IMVI; summary of the method: as §1
HOP-62 = test: Anticancer activity against human HOP62 cells after 48 hrs by sulforhodamine B assay; format: functional; conditions: HOP-62, 48 h; summary of the method: as §1
KM12 = test: Anticancer activity against human KM12 cells after 48 hrs by sulforhodamine B assay; format: functional; conditions: KM12, 48 h; summary of the method: as §1
[10] = Anticancer activity against human HOP92 cells after 48 hrs by sulforhodamine B assay; format: functional; conditions: HOP-92, 48 h; summary of the method: as §1
CCRF-CEM = test: Anticancer activity against human CCRF-CEM cells after 48 hrs by sulforhodamine B assay; format: functional; summary of the method: as §1
TK-10 = test: Anticancer activity against human TK10 cells after 48 hrs by sulforhodamine B assay; format: functional; conditions: TK-10, 48 h; summary of the method: as §4
CAKI-1 = test: Anticancer activity against human Caki1 cells after 48 hrs by sulforhodamine B assay; format: functional; conditions: CAKI-1, 48 h; summary of the method: as §1
SN12C = test: Anticancer activity against human SN12C cells after 48 hrs by sulforhodamine B assay; format: functional; summary of the method: as §1
DU-145 = test: Anticancer activity against human DU145 cells after 48 hrs by sulforhodamine B assay; format: functional; conditions: DU-145, 48 h; summary of the method: as §1
BT-549 = test: Anticancer activity against human BT549 cells after 48 hrs by sulforhodamine B assay; format: functional; conditions: BT-549, 48 h; summary of the method: as §1
SW-620 = test: Anticancer activity against human SW620 cells after 48 hrs by sulforhodamine B assay; format: functional; conditions: SW-620, 48 h; summary of the method: as §4
[11] = Anticancer activity against human SF295 cells after 48 hrs by sulforhodamine B assay; format: functional; conditions: SF-295, 48 h; summary of the method: as §1
UACC-257 = test: Anticancer activity against human UACC257 cells after 48 hrs by sulforhodamine B assay; format: functional; conditions: UACC-257, 48 h; summary of the method: as §4
[12] = Anticancer activity against human RXF393 cells after 48 hrs by sulforhodamine B assay; format: functional; conditions: RXF 393, 48 h; summary of the method: as §1
MDA-MB-435 = test: Anticancer activity against human MDA-MB-435 cells after 48 hrs by sulforhodamine B assay; format: functional; conditions: MDA-MB-435, 48 h; summary of the method: as §1

SMILES: COC(=O)c1ccc(Cn2c(C)c(C=C3C(=O)NC(=S)NC3=O)c3ccccc32)cc1
- GI50 (SK-OV-3): 0.45 µM
- GI50 (HL-60(TB)): 0.22 µM
- GI50 (NCI-H522): 0.25 µM
- GI50 (SK-MEL-5): 1.13 µM
- GI50 [1]: 0.35 µM
- GI50 [2]: 0.22 µM
- AC50 [3]: 1.75 µM
- Activity (OCI-AML-3): Dose-dependent effect
- GI50 (SNB-75): 0.46 µM
- GI50 (A498): 0.19 µM
- GI50 (M14): 0.33 µM
- GI50 (SNB-19): 1.05 µM
- GI50 [4]: 0.31 µM
- GI50 (NCI-H460): 0.33 µM
- GI50 [5]: 0.4 µM
- GI50 (U-251): 0.32 µM
- GI50 (SK-MEL-28): 1.05 µM
- GI50 (OVCAR-3): 0.3 µM
- GI50 (OVCAR-5): 0.42 µM
- GI50 (MDA-MB-468): 0.34 µM
- GI50 (OVCAR-4): 0.46 µM
- GI50 (MDA-MB-231): 0.38 µM
- GI50 (SK-MEL-2): 1.12 µM
- GI50 [6]: 0.22 µM
- GI50 (NCI-H322M): 0.53 µM
- GI50 (UO-31): 0.41 µM
- GI50 (MCF7): 0.4 µM
- GI50 (ACHN): 0.51 µM
- GI50 (K562): 0.27 µM
- GI50 (Malme-3M): 1.48 µM
- GI50 [7]: 0.2 µM
- GI50 (SF-268): 0.42 µM
- GI50 (T47D): 1.86 µM
- GI50 (786-0): 0.32 µM
- GI50 (HCT-116): 0.26 µM
- GI50 (OVCAR-8): 0.32 µM
- GI50 [8]: 0.35 µM
- GI50 (SR): 0.32 µM
- GI50 (NCI-H226): 0.41 µM
- GI50 (IGROV-1): 0.51 µM
- GI50 (A549): 1.36 µM
- GI50 (HT-29): 0.31 µM
- GI50 (HCT-15): 0.33 µM
- GI50 [9]: 0.32 µM
- GI50 (HOP-62): 0.39 µM
- GI50 (KM12): 0.31 µM
- GI50 [10]: 0.25 µM
- GI50 (CCRF-CEM): 0.34 µM
- GI50 (TK-10): 0.31 µM
- GI50 (CAKI-1): 0.5 µM
- GI50 (SN12C): 0.41 µM
- GI50 (DU-145): 0.34 µM
- GI50 (BT-549): 0.31 µM
- GI50 (SW-620): 0.4 µM
- GI50 [11]: 0.35 µM
- GI50 (UACC-257): 0.8 µM
- GI50 [12]: 0.3 µM
- GI50 (MDA-MB-435): 0.22 µM
